# Results taken from ChEMBL document CHEMBL2311431, “Synthesis and biological evaluation of some 5-arylidene-2-(1,3-thiazol-2-ylimino)-1,3-thiazolidin-4-ones as dual anti-inflammatory/antimicrobial agents” (Bioorg Med Chem, 2013).
# Activity calls are given as the source filed them. The rule behind the calls is not given here.
# Assays:
# Escherichia coli [1] = assay: Bactericidal activity against Escherichia coli ATCC 35210 after 72 hrs by serial subcultivation method; format: functional; settings: ATCC 35210, 72 h
# Micrococcus flavus [2] = assay: Bactericidal activity against Micrococcus flavus ATCC 10240 after 72 hrs by serial subcultivation method; format: functional; settings: ATCC 10240, 72 h
# Micrococcus flavus [3] = assay: Antibacterial activity against Micrococcus flavus ATCC 10240 after 24 hr by microdilution test; format: functional; settings: ATCC 10240, 24 h
# Outline: (§1)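 Broth microdilution in LB medium, about 1.0×10^4 cfu per well; compounds from 1 mg/ml stocks in 5% DMSO. Incubated 24 h. MIC is the lowest concentration with no visible growth under a binocular microscope. Run in duplicate, repeated three times.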
# Bacillus cereus [4] = assay: Bactericidal activity against Bacillus cereus clinical isolate after 72 hrs by serial subcultivation method; format: functional
# Escherichia coli [5] = assay: Antibacterial activity against Escherichia coli ATCC 35210 after 24 hr by microdilution test; format: functional; settings: ATCC 35210, 24 h; outline: as §1
# Bacillus cereus [6] = assay: Antibacterial activity against Bacillus cereus clinical isolate after 24 hr by microdilution test; format: functional; outline: as §1
# Listeria monocytogenes [7] = assay: Bactericidal activity against Listeria monocytogenes NCTC 7973 after 72 hrs by serial subcultivation method; format: functional; settings: NCTC 7973, 72 h
# Pseudomonas aeruginosa [8] = assay: Antibacterial activity against Pseudomonas aeruginosa ATCC 27853 after 24 hr by microdilution test; format: functional; settings: ATCC 27853, 24 h; outline: as §1
# Pseudomonas aeruginosa [9] = assay: Bactericidal activity against Pseudomonas aeruginosa ATCC 27853 after 72 hrs by serial subcultivation method; format: functional; settings: ATCC 27853, 72 h
# Listeria monocytogenes [10] = assay: Antibacterial activity against Listeria monocytogenes NCTC 7973 after 24 hr by microdilution test; format: functional; settings: NCTC 7973, 24 h; outline: as §1
# Staphylococcus aureus [11] = assay: Antibacterial activity against Staphylococcus aureus ATCC 6538 after 24 hr by microdilution test; format: functional; settings: ATCC 6538, 24 h; outline: as §1
# Staphylococcus aureus [12] = assay: Bactericidal activity against Staphylococcus aureus ATCC 6538 after 72 hrs by serial subcultivation method; format: functional; settings: ATCC 6538, 72 h
# Mus musculus = assay: Antiinflammatory activity in AKR mouse assessed as inhibition of carrageenan-induced paw edema at 0.01 mmol/kg, ip measured after 3.5 hrs of carrageenan-challenge; format: functional
# Outline: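 AKR mice of both sexes (pregnant females excluded), 6-10 per group, fasted during the experiment. Edema induced by intradermal 0.05 mL of 2% carrageenin into the right hind paw. Compound given at 0.01 mmol/kg ip, suspended in water with Tween-80, at the same time as carrageenin.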
# [13] = biological target: T1, Prostaglandin G/H synthase 1 (Ovis aries) (UniProt P05979); assay: Inhibition of ovine COX1 assessed as inhibition of PGF2a production by enzyme immunoassay; set-up: concentration or dose not given beside the values
# T1 sequence (whole entry): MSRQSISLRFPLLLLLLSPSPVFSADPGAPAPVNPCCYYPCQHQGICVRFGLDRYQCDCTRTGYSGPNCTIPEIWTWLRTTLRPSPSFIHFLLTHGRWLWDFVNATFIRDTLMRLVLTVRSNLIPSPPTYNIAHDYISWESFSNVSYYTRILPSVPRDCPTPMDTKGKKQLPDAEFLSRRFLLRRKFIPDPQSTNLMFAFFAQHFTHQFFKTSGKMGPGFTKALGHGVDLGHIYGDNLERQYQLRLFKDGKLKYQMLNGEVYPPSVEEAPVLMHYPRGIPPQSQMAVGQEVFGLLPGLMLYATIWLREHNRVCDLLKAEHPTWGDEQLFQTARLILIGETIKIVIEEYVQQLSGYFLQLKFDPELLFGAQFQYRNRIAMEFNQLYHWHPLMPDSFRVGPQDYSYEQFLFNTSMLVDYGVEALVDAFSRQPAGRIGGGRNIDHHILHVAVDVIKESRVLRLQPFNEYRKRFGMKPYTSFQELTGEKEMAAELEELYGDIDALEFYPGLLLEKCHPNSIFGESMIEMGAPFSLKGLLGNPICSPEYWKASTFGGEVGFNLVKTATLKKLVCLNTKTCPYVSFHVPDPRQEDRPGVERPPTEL
# Outline: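 Ovine COX-1 from a commercial screening kit, tested with 0.1 µM arachidonic acid, which is below the saturating level. COX-derived PGH2 is reduced by SnCl2 to PGF2a, quantified by enzyme immunoassay with a broad prostaglandin antibody. At least triplicate.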
# [14] = Inhibition of soybean lipoxygenase assessed as inhibition of sodium linolate conversion to 13-hydroperoxylinoleic acid after 4 mins by spectrophotometry; set-up: species or system Glycine max
# Aspergillus niger [15] = assay: Fungicidal activity against Aspergillus niger ATCC 6275 after 72 hrs by serial subcultivation method; format: functional; settings: ATCC 6275, 72 h
# Penicillium ochrochloron [16] = assay: Fungicidal activity against Penicillium ochrochloron ATCC 9112 after 72 hrs by serial subcultivation method; format: functional; settings: ATCC 9112, 72 h
# Talaromyces funiculosus [17] = assay: Antifungal activity against Penicillium funiculosum ATCC 36839 after 72 hrs by serial dilution technique; format: functional; settings: ATCC 36839, 72 h
# Outline: (§2)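 Serial dilution in malt broth; compounds from 1 mg/ml stocks in 5% DMSO; 72 h at 28 °C. MIC is the lowest concentration with no visible growth under a binocular microscope. Run in duplicate, repeated three times.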
# Trichoderma viride [18] = assay: Antifungal activity against Trichoderma viride IAM 5061 after 72 hrs by serial dilution technique; format: functional; settings: IAM 5061, 72 h; outline: as §2
# Aspergillus flavus [19] = assay: Fungicidal activity against Aspergillus flavus ATCC 9643 after 72 hrs by serial subcultivation method; format: functional; settings: ATCC 9643, 72 h
# Penicillium ochrochloron [20] = assay: Antifungal activity against Penicillium ochrochloron ATCC 9112 after 72 hrs by serial dilution technique; format: functional; settings: ATCC 9112, 72 h; outline: as §2
# Aspergillus flavus [21] = assay: Antifungal activity against Aspergillus flavus ATCC 9643 after 72 hrs by serial dilution technique; format: functional; settings: ATCC 9643, 72 h; outline: as §2
# Aspergillus fumigatus [22] = assay: Antifungal activity against Aspergillus fumigatus after 72 hrs by serial dilution technique; format: functional; outline: as §2
# Aspergillus niger [23] = assay: Antifungal activity against Aspergillus niger ATCC 6275 after 72 hrs by serial dilution technique; format: functional; settings: ATCC 6275, 72 h; outline: as §2
# Aspergillus fumigatus [24] = assay: Fungicidal activity against Aspergillus fumigatus after 72 hrs by serial subcultivation method; format: functional
# Trichoderma viride [25] = assay: Fungicidal activity against Trichoderma viride IAM 5061 after 72 hrs by serial subcultivation method; format: functional; settings: IAM 5061, 72 h
# Talaromyces funiculosus [26] = assay: Fungicidal activity against Penicillium funiculosum ATCC 36839 after 72 hrs by serial subcultivation method; format: functional; settings: ATCC 36839, 72 h
Structure (SMILES),MBC (Escherichia coli [1]) [µM],MBC (Micrococcus flavus [2]) [µM],MIC (Micrococcus flavus [3]) [µM],MBC (Bacillus cereus [4]) [µM],MIC (Escherichia coli [5]) [µM],MIC (Bacillus cereus [6]) [µM],MBC (Listeria monocytogenes [7]) [µM],MIC (Pseudomonas aeruginosa [8]) [µM],MBC (Pseudomonas aeruginosa [9]) [µM],MIC (Listeria monocytogenes [10]) [µM],MIC (Staphylococcus aureus [11]) [µM],MBC (Staphylococcus aureus [12]) [µM],inhibition (Mus musculus),MFC (Aspergillus niger [15]) [µM],MFC (Penicillium ochrochloron [16]) [µM],MIC (Talaromyces funiculosus [17]) [µM],MIC (Trichoderma viride [18]) [µM],MFC (Aspergillus flavus [19]) [µM],MIC (Penicillium ochrochloron [20]) [µM],MIC (Aspergillus flavus [21]) [µM],other results
CN[C@@H]1[C@H](O[C@H]2[C@H](O[C@H]3[C@H](O)[C@@H](O)[C@H](N=C(N)N)[C@@H](O)[C@@H]3N=C(N)N)O[C@@H](C)[C@]2(O)C=O)O[C@@H](CO)[C@H](O)[C@H]1O [STREPTOMYCIN],344,172,86,86,172,43,516,172,344,258,172,344,–,–,–,–,–,–,–,–,–
CC(Cc1ccc(O)c(O)c1)C(C)Cc1ccc(O)c(O)c1 (stereo unspecified) [NORDIHYDROGUAIARETIC ACID],–,–,–,–,–,–,–,–,–,–,–,–,inactive,–,–,–,–,–,–,–,inhibition [13]: inactive; IC50 ([14]; read-out: IC50): 32 µM
O=C1N/C(=N\c2nc(-c3ccccc3)cs2)S/C1=C\c1ccccc1Cl,100,25,25,25,50,25,25,50,100,25,50,100,–,23.4,23.4,17.6,11.7,23.4,11.7,17.6,MIC (Aspergillus fumigatus [22]): 17.6 µM; MIC (Aspergillus niger [23]): 17.6 µM; MFC (Aspergillus fumigatus [24]): 23.4 µM; MFC (Trichoderma viride [25]): 23.4 µM; MFC (Talaromyces funiculosus [26]): 23.4 µM
CC1(C)S[C@@H]2[C@H](NC(=O)[C@H](N)c3ccccc3)C(=O)N2[C@H]1C(=O)O [AMPICILLIN],492,372,248,372,372,248,744,744,1240,372,248,372,–,–,–,–,–,–,–,–,–
c1ccc(-c2ccc(C(c3ccccc3)n3ccnc3)cc2)cc1 (stereo unspecified) [BIFONAZOLE],–,–,–,–,–,–,–,–,–,–,–,–,–,640,640,640,640,640,480,480,MIC (Aspergillus fumigatus [22]): 480 µM; MIC (Aspergillus niger [23]): 480 µM; MFC (Aspergillus fumigatus [24]): 640 µM; MFC (Trichoderma viride [25]): 800 µM; MFC (Talaromyces funiculosus [26]): 800 µM
COc1ccc2cc([C@H](C)C(=O)O)ccc2c1 [NAPROXEN],–,–,–,–,–,–,–,–,–,–,–,–,inactive,–,–,–,–,–,–,–,inhibition ([13]; concentration not given here): 46%; IC50 [14]: Not Active
